# ChEMBL document CHEMBL1125254, “Allosteric modifiers of hemoglobin. 2. Crystallographically determined binding sites and hydrophobic binding/interaction analysis of novel hemoglobin oxygen effectors” (J Med Chem, 1991)
# Assay: Allosteric activity evaluated as the ratio of the oxygen pressure in mmHg between hemoglobin-compound and compound-free hemoglobin (control) solution at which 50% oxygen saturation's are respectively attained.
# How it was run: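 Oxygen equilibrium of human hemoglobin solutions at 2.7 mM Hb with compound at 10 mM, in 50 mM HEPES pH 7.4. P50 ratios are averaged, with standard deviations reported.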
row,P50d/P50c,SMILES
1,4.32,CC(C)(Oc1ccc(CC(=O)Nc2cc(Cl)cc(Cl)c2)cc1)C(=O)O
2,2.58,CC(C)(Oc1ccc(CNC(=O)c2ccc(Cl)cc2)cc1)C(=O)O
3,2.48,CC(C)(Oc1ccc(CNC(=O)c2cc(Cl)cc(Cl)c2)cc1)C(=O)O
4,2.79,CC(C)(Oc1ccc(CC(=O)Nc2ccc(Cl)cc2)cc1)C(=O)O
5,3.17,CC(C)(Oc1ccc(CC(=O)Nc2cc(Cl)c(Cl)c(Cl)c2)cc1)C(=O)O

# The remaining lines, values behind:
row,SMILES,P50d/P50c
1,CC(C)(Oc1ccc(NC(=O)Nc2cc(Cl)cc(Cl)c2)cc1)C(=O)O,3.62
2,CC(C)(Oc1ccc(NC(=O)Nc2cc(Cl)c(Cl)c(Cl)c2)cc1)C(=O)O,2.57
3,CC(C)(Oc1ccc(NC(=O)Nc2ccc(Cl)c(Cl)c2)cc1)C(=O)O,1.77
4,CC(C)(Oc1ccc(CCNC(=O)c2ccc(Cl)cc2)cc1)C(=O)O,1.74
5,CC(C)(Oc1ccc(CNC(=O)c2cc(Cl)c(Cl)c(Cl)c2)cc1)C(=O)O,2.13
